Consider 37 variants from the RNAGym collection of RNA variant scans (doi:10.1126/science.aae0568).

This sample holds only a part of the variants without activity.

The labels stand for the following.
B1: tRNA (parent)
chain: GUUCCGUUGGCGUAAUGGUAACGCGUCUCCCUCCUAAGGAGAAGACUGCGGGUUCGAGUCCCGUACGGAACG

The variants in this data set derive from B1. As to the kind of experiment: yeast fitness relative to wild type (ratio to wild type); higher = fitter; tRNA-Arg(CCU), competitive growth, 37 C, YPD. The procedure, abridged:
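Gene amplicons from the start population and from each of six end populations were read by 100-nucleotide paired-end sequencing. Those end populations came from pooled Saccharomyces cerevisiae strains carrying tRNA-Arg(CCU) gene variants at the native locus, competed in YPD at 37°C for 24 hours. Fitness relative to wild type was worked out from changes in genotype frequencies. Genotypes needed ≥ 100 starting reads, and estimates < 0.5 were set to 0.5.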
For the variant GUUCCGAUGGCGUAAUGGUAACGCGUCUCCCUCCUAAGGAGAAGACUGCGGGUUCGAGUCGCGUACGGAACG [U7A C61G], the yeast fitness worked out at 0.563.

As to GUUCCGAUGGCGUAAUGGUAACGCGUUUCCCUCCUAAGGAGAAGACUGCGGGUUCGAGUCCCGUAAGGAACG [U7A C27U C66A], the yeast fitness is at most 0.5.

GUUCCGAUGGCGUAAUGGUAACGCGUUUCCCUCCUAAGGAGAAGAGUGCGGGUUCGAGUCCCGUACGGAACG [U7A C27U C46G]: the yeast fitness is 0.691.

As to GUUCCGAUGGCGUAAUGGUAACGCGUCUCUCUCCUAAGGAGAAGACUGCGGGUUCGAGUCCCGUCCGGAACG [U7A C30U A65C], the yeast fitness amounted to 0.633.

In the case of GUUCCGAUGGCGUAAUGGUAACGCGUCUCCCUCCUAAGGAGAAGACUGCGGGUUCGAGUUCCGUACGGAACG [U7A C60U], the yeast fitness stood at 0.652.

For GUUCCGAUGGCGUAAUGGUAACGCGUCUCCCUCCUAAGGAGAAGACUGCGGGUUCGAGUGCCGUACGGAACG [U7A C60G], the yeast fitness worked out at 0.561.

On to GUUCCGAUGGCGUAAUGGUAACGCGUCUGCCUCCUGAGGAGAAGACUGCGGGUUCGAGUCCCGUACGGAACG [U7A C29G A36G], for which the yeast fitness is at most 0.5.

Regarding GUUCCGAUGGCGUAAUGGUAACGCGUCUGCCUCCUAAAGAGAAAAUUGCGGGUUCGAGUCCGGUACGGAACG [U7A C29G G38A G44A C46U C62G], the yeast fitness was at most 0.5.

With GUUCCGAUGGCGUAAUGGUAACGCGUCUCCGUCCUAAGGAGAAGACUGCGGGUUCGAGUCCCAUACGGAACG [U7A C31G G63A], the yeast fitness was at most 0.5.

GUUCCGAUGGCGUAAUGGUAACGCGUCUCCGUCCUAAGGAGAAGACUGCGAGUUCGAGUCCCGAAUGCAACG [U7A C31G G51A U64A C66U G68C]: the yeast fitness was at most 0.5.

For the variant GUUCCGAUGGCGUAAUGGUAACGCGUUUCACUCCUAAGGAGAAGACUGCGGGUUCGAGUCCCGUACGGUACG [U7A C27U C30A A69U], the yeast fitness is at most 0.5.

Consider GUUCCGAUGGCGUAAUGGUAACGCGUCUCCCUCCUAAGGAGAAGACUGCGGGUUUGAGUCCCGUGCGGAACG [U7A C55U A65G], for which the yeast fitness was at most 0.5.

In the case of GUUCCGAUGGCGUAAUGGUAACGCGUCUCCGUCCUAAGGAGAAGACUGCGGGUUCGAGUCCCGAAUGCAACG [U7A C31G U64A C66U G68C], the yeast fitness was at most 0.5.

As for GUUCCGAUGGCGUAAUGGUAACGCGUCUCGCUCCUAAGGAGACGACUGCGGGUUCGUAUCCCGUACGGAACG [U7A C30G A43C A57U G58A], the yeast fitness is at most 0.5.

With GUUCCGAUGGCGUAAUGGUAACGCGUCUCCCUCCUAAGGAGAAGACUGCGGGUUCGAGUGCCGUACGGGACG [U7A C60G A69G], the yeast fitness came out at 0.588.

Regarding GUUCCGAUGGCGUAAUGGUAACGCGUCUACCUCCUAAGGAGAAGACUGCGGGUUCGAAUCGCGUACGGAACG [U7A C29A G58A C61G], the yeast fitness stood at 0.604.

GUUCCGAUGGCGUAAUGGUAACGCGUCUGCCUCCUAAGGAGAAGACUGCGGGUUCGAGUCCCGUACUGAACG [U7A C29G G67U]: the yeast fitness is at most 0.5.

As to GUUCCGAUGGCGUAAUGGUAACGCGUCUACCUCCUAAGGAGAAGACUGCGGGUUCGAAUCGCAUACGGAUCG [U7A C29A G58A C61G G63A A70U], the yeast fitness was found to be 0.526.

Take GUUCCGAUGGCGUAAUGGUAACGCGUUUCGCUCCUAACGAGAAGACUGUGGGUUCGAGUCCCGUGCGGAACG [U7A C27U C30G G38C C49U A65G]: the yeast fitness was 0.664.

Take GUUCCGAUGGCGUAAUGGUAACGCGUCUCCCUUCUAAGGAGAAGACUGCGGGUUCGAGUCCCGUACGGAACG [U7A C33U]: the yeast fitness came out at 0.592.

For GUUCCGAUGGCGUAAUGGUAACGCGUCUCCCUGCUAAGGAGAAGACUGCGGGUUCGAGUCCCGUACGGAACG [U7A C33G], the yeast fitness was 0.59.

GUUCCGAUGGCGUAAUGGUAACGCGUCUCUCUCCUAAGGAGAAGACUGCGGGUUCGAGUCCCGUACGGAACG [U7A C30U]: the yeast fitness came to 0.614.

Take GUUCCGAUGGCGUAAUGGUAACGCGUAUGGCUCCUAAGGAGAAGACAGCGGGUUCGAGUCCCGUACGGAGCG [U7A C27A C29G C30G U47A A70G]: the yeast fitness was at most 0.5.

For GUUCCGAUGGCGUAAUGGUAACGCGUGUCCCUACUGAGGAGAAGACUGCGGGUUCGAAUCCCGUAUGGAACG [U7A C27G C33A A36G G58A C66U], the yeast fitness is at most 0.5.

With GUUCCGAUGGCGUAAUGGUAACGCGUCUGCCUCCUAAGGAGAAGAGUGCGGGUUCGAAUCCCGUACGGAACG [U7A C29G C46G G58A], the yeast fitness is at most 0.5.

GUUCCGAUGGCGUAAUGGUAACGCGUCUCCCUCCUAAGGAGAAGACUGCGGGUUUGAGUCCCGUACCGAACG [U7A C55U G67C]: the yeast fitness is at most 0.5.

For the variant GUUCCGAUGGCGUAAUGGUAACGCGUCUCCCUACUAAGGAGAAGAUUGCGGGUUCGAGUCCCUUACGGAACG [U7A C33A C46U G63U], the yeast fitness was found to be 0.574.

For GUUCCGAUGGCGUAAUGGUAACGCGUCUGCCUCCUAAGGAGAAGAGUGCGGGUUCGAGUCCCGUACGGAACG [U7A C29G C46G], the yeast fitness was at most 0.5.

GUUCCGAUGGCGUAAUGGUAACGCGUCUCCCUCAUAAGGAGAAGAUUGCGGGUUCGAGUCCCGUACGGAACG [U7A C34A C46U]: the yeast fitness is at most 0.5.

In the case of GUUCCGAUGGCGUAAUGGUAACGCGUCUCUCUCCUAAGGAGAAGACUGCGGGUUCGAGUCCCGUAUGGAACG [U7A C30U C66U], the yeast fitness is at most 0.5.

Consider GUUCCGAUGGCGUAAUGGUAACGCGUCUCACUCCUAAGGAGAAGACUGCGGGUUCGAGUCCCGUACGGAUCG [U7A C30A A70U], for which the yeast fitness stood at 0.601.

For GUUCCGAUGGCGUAAUGGUAACGCGUCUGCCCCCUAAAGAGAAGACUGCGGGUUCGAGUCCCGUACGGAACG [U7A C29G U32C G38A], the yeast fitness was at most 0.5.

GUUCCGAUGGCGUAAUGGUAACGCGUCUUCCUUCUAAGGAGAAGACUGCGGGUACGAGUCCCGUACGGAACG [U7A C29U C33U U54A]: the yeast fitness is at most 0.5.

For GUUCCGAUGGCGUAAUGGUAACGCGUCUCAGUCCUAAGGAGAUGACUGCGGGUGCGAGUCCGGUACGGAACG [U7A C30A C31G A43U U54G C62G], the yeast fitness was at most 0.5.

As to GUUCCGAUGGCGUAAUGGUAACGCGUCUCCAUCCUAAGCAGAAGACUGCGGGUUCCAGUCCCGUACGGAACG [U7A C31A G39C G56C], the yeast fitness is at most 0.5.

GUUCCGAUGGCGUAAUGGUAACGCGUCUCCGUCCUAAGGAGAAGACUGCGGGUUCGAGUCCCGAAUGCGACG [U7A C31G U64A C66U G68C A69G]: the yeast fitness was at most 0.5.

As to GUUCCGAUGGCGUAAUGGUAACGCGUUUCCCUCCUAAGGAGAAGACUGCGGCUUCGAGUCCCGUACGGAACG [U7A C27U G52C], the yeast fitness worked out at 0.583.
